High-throughput results as filed in PubChem BioAssay.
Compounds with a hit are over-represented: about 4.1% of the library has one in this group of screens.
KCC2 mod: modulates chloride dependent transport by human KCC2; KCC2 cells, thallium flux FluoZin-2 fluorescence; B-score of Tl+ flux slope (higher = more flux/activation; lower = inhibition) at 10 µM; 190,000 compounds, 2.2% hits;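 active = thallium flux slope and its plate-corrected score both differing from the plate sample mean at a set confidence after two filtering rounds, in either direction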;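 also: slope of fluorescence scaled to starting intensity during 10 to 20 s after thallium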
KCNQ1 block: blocks the human KCNQ1 potassium channel | P51787 | CHO-K1 KCNQ1, FluxOR thallium flux fluorescence; stronger effect = higher value | B-score at 10 µM | 310,000 compounds, 1.3% hits | AID 2642;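 active = compounds whose thallium flux B-score, printed positive for inhibition, exceeds three library SD while starting fluorescence stays within three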;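 also: channel opened by potassium depolarization with thallium stimulus after 20 min compound exposure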
hERG rescue: shields human hERG channel from block by proarrhythmic agents; Q12809; CHO-hERG, FluxOR thallium flux, dofetilide IC70 present; activation (rescue from dofetilide block), less the hit threshold, % at 10 µM; 310,000 compounds, 0.51% hits; AID 1511;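 active = activation above the mean of controls blocked by dofetilide plus 5 SD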;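 also: thallium influx through hERG after potassium depolarization seen as dye fluorescence rise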
Target sequence (Q12809 whole entry, looked up): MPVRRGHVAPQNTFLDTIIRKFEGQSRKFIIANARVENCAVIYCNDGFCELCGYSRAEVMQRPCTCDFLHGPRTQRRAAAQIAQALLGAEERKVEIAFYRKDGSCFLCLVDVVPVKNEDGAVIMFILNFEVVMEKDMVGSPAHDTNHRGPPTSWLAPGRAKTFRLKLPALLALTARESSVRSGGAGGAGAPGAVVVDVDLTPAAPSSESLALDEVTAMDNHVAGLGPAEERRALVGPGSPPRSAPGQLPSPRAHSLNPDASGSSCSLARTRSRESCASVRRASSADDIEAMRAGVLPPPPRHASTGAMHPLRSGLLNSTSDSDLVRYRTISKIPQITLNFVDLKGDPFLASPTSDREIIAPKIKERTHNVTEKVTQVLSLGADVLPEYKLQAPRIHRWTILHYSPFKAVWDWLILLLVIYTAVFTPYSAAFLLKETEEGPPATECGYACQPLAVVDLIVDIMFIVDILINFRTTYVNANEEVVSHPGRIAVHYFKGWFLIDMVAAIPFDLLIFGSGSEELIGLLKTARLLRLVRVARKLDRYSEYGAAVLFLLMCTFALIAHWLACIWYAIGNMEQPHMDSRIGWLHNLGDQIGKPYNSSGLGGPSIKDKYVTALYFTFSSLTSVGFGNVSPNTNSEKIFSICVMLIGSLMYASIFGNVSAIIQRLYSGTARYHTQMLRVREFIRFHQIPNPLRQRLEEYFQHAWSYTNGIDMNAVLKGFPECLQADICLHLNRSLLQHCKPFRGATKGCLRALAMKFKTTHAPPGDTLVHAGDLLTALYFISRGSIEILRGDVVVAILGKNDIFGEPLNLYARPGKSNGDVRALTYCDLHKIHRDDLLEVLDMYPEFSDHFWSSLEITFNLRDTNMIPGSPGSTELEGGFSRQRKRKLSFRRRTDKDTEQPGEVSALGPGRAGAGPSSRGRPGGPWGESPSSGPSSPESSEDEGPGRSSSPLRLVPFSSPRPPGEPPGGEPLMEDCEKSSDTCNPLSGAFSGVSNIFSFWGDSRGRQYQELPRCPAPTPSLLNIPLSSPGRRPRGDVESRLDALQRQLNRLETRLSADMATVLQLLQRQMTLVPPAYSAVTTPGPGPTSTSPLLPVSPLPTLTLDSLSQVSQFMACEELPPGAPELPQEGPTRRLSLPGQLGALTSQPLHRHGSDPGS
KCNK3 inh: human KCNK3 channel inhibition, primary screen. O14649. AID 602410. CHO-KCNK3 thallium flux, FluxOR fluorescence; stronger effect = lower value. B-score at 10 µM. 340,000 compounds, 0.84% hits;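 active = B-score under library mean minus 4 SD, starting fluorescence ratio at most library mean plus 5 SD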;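 also: more negative B-score means stronger inhibition of thallium flux through KCNK3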
KCNK9 inh: human KCNK9 channel inhibition; Q9NPC2; HEK293 KCNK9, FluxOR thallium flux fluorescence; stronger effect = lower value; B-score at 10 µM; 310,000 compounds, 1.2% hits;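 active = ratio B-score over 3 SD below the library mean, with starting fluorescence within 5 SD of its mean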;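 also: negative B-score means less thallium flux so channel inhibition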
KCNQ1 act: potentiators or activators of human KCNQ1 potassium channel | P51787 | CHO-K1 KCNQ1, thallium flux FluxOR fluorescence; stronger effect = higher value | B-score at 10 µM | 310,000 compounds, 0.35% hits;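 active = fluorescence ratio B-score, a plate-corrected score, at least three library SD, with initial intensity B-score within 5 SD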
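Assay system: CHO-K1 cells stably expressing KCNQ1; Medium: assay buffer with matched DMSO; Also added: K+/Tl+ depolarizing stimulus; Dosing: single dose; Timing: dye 90 min, compound 20 min, room temperature; Measured by: kinetic FluxOR thallium fluorescence, 10-s 1-Hz baseline, 110-s post-stimulus read; Read-out: peak-minus-minimum fluorescence over initial fluorescence, negative-control normalized, B-scored.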
KCC2 secondary: KCC2 (human) modulation, secondary assay; 3,700 compounds, 15% hits; shares compounds with KCC2 mod; normalised thallium flux (F/F0 slope) at 10 µM; HEK293-KCC2, thallium flux, FluoZin2 fluorescence; stronger effect = higher value;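 active = thallium flux slope above the same plate's solvent-only control mean plus 3 SD; inconclusive = the two replicate wells disagree; inactive = no significant difference from solvent-only control wells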
KCC2 bumet counter: thallium flux persisting under bumetanide in KCC2 cells, counter-screen secondary assay; shares compounds with KCC2 mod; HEK293-KCC2 + bumetanide/ouabain, thallium flux FluoZin2; stronger effect = higher value; normalized thallium flux at 10 µM; 3,700 compounds, 49% hits;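 active = thallium entry rate above the same plate's blocked-transporter control wells by more than 3 SD; inconclusive = the two repeat wells disagree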;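 also: raw slope of fluorescence over initial fluorescence between 10 and 20 s after thallium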
KCC2 sec2: KCC2 (human) modulation, second secondary assay; shares compounds with KCC2 mod; 3,700 compounds, 23% hits; AID 1715; normalized thallium flux at 10 µM; HEK293-KCC2, thallium flux FluoZin2 fluorescence; actives lie on both sides; F/F0 rise rate, 10–20 s post-thallium;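 active = thallium flux slope more than 3 SD above or below the plate's solvent-only control mean, mostly below; inconclusive = the two repeat wells disagreed; inactive = no significant shift from solvent-only controls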;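 also: raw slope with 0.1% DMSO as baseline and bumetanide as block control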
HEK293 Tl flux: parental HEK flux effect, counter-screen. HEK293 parental cells, thallium flux FluoZin2, ouabain; baseline-ratio fluorescence slope, 10–20 s after thallium. 3,700 compounds, 46% hits. shares compounds with KCC2 mod. AID 1716. thallium flux rate (normalised fluorescence) at 10 µM;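 active = thallium flux rate significantly above the same plate's solvent-only control wells, beyond their mean plus 3 SD; inconclusive = the two replicate wells gave conflicting results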
KCC2 retest ouab: modulates human KCC2 on retest with ouabain. 3,700 compounds, 48% hits. HEK293-KCC2, thallium flux FluoZin2 fluorescence; bidirectional: low = inhibitor, high = activator. raw Tl+ flux slope (below DMSO = inhibition, above = activation) at 10 µM. shares compounds with KCC2 mod;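 active = thallium flux slope beyond 3 SD from same-plate DMSO control mean in most replicates, usually higher, sometimes lower; inconclusive = repeat tests gave conflicting results; inactive = no significant difference from controls in most replicates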;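 also: slope of initial-normalized fluorescence between seconds 10 and 20 after thallium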
HEK counter2: acts in parental HEK cells, second KCC2 counter-screen. 3,700 compounds, 33% hits. HEK293 parental, thallium flux FluoZin-2 fluorescence slope. thallium flux slope at 10 µM. shares compounds with KCC2 mod;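 active = thallium flux slope above the same plate's solvent-control mean plus 3 SD in both duplicate wells; inconclusive = duplicate wells that disagreed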;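 also: run without ouabain in cells lacking the KCC2 cotransporter; slope of fluorescence scaled to its starting value between 10 and 20 s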
* = called active by the depositor.

How did CC(C)CC(c1nnnn1C1CCCC1)N1CCC(C(N)=O)CC1 (configuration not stated) do in these assays?
KCC2 mod: 2.7*; KCNQ1 block: inactive; hERG rescue: 0; KCNK3 inh: inactive; KCNK9 inh: inactive; KCNQ1 act: inactive; KCC2 secondary: 0.006; KCC2 bumet counter: 0.0044; KCC2 sec2: 0.028; HEK293 Tl flux: 0.0079; KCC2 retest ouab: 0.019; HEK counter2: 0.0095

Results for CC(C)(C)C(=O)/C=c1\[nH]c(=O)/c(=C\c2ccc(C#N)cc2)s1 ?
KCC2 mod: 30*; KCNQ1 block: inactive; hERG rescue: -10; KCNK3 inh: inactive; KCNK9 inh: inactive; KCNQ1 act: inactive; KCC2 secondary: 0.019*; KCC2 bumet counter: 0.05*; KCC2 sec2: 0.037; HEK293 Tl flux: inconclusive; KCC2 retest ouab: 0.048*; HEK counter2: inconclusive

What do the screens show for `CCOc1ccccc1C1NC(=O)c2ccccc2N1` (configuration not stated)?
KCNK3 inh: inactive

How did COc1ccc(N2CCN(C(=O)CSc3ccc(C)cc3)CC2)cc1 do in these assays?
KCC2 mod: -0.09; KCNQ1 block: inactive; hERG rescue: -6; KCNK3 inh: inactive; KCNK9 inh: inactive; KCNQ1 act: inactive

How did CCN(c1ccccc1)S(=O)(=O)c1cc(C(=O)NCC(c2ccc(OC)cc2)N(C)C)ccc1C (configuration not stated) do in these assays?
KCNK3 inh: inactive

What do the screens show for `N#Cc1ccccc1NC(=O)CSc1nccn1CCc1ccccc1`?
KCC2 mod: -4*; KCNQ1 block: inactive; hERG rescue: -8; KCNK3 inh: inactive; KCNK9 inh: inactive; KCNQ1 act: inactive; KCC2 secondary: 0.0068; KCC2 bumet counter: 0.005; KCC2 sec2: 0.025*; HEK293 Tl flux: 0.0073; KCC2 retest ouab: 0.014*; HEK counter2: 0.01

How did Cc1ccc(-c2ccc(CCC(=O)O)n2C(C)C)cc1 do in these assays?
KCC2 mod: -4.4*; KCNQ1 block: inactive; hERG rescue: -6; KCNK3 inh: inactive; KCNK9 inh: inactive; KCNQ1 act: inactive; KCC2 secondary: 0.0092; KCC2 bumet counter: 0.0067; KCC2 sec2: 0.029; HEK293 Tl flux: 0.0068; KCC2 retest ouab: 0.021; HEK counter2: 0.0096

What do the screens show for `COc1ccc(NC(=O)CN(C)CCOc2ccc(Cl)cc2)cc1OC`?
KCNQ1 block: inactive; hERG rescue: -4; KCNK3 inh: inactive; KCNK9 inh: inactive; KCNQ1 act: inactive

What do the screens show for `O=S(=O)(O)c1cc(O)c(N=Nc2ccc(O)cc2O)c2ccccc12`?
KCNK3 inh: inactive

Results for O=C(Cn1cnc2c(nnn2Cc2ccccc2F)c1=O)OCc1ccccc1 ?
KCC2 mod: -7.4*; KCNQ1 block: inactive; hERG rescue: -10; KCNK3 inh: inactive; KCNK9 inh: inactive; KCNQ1 act: inactive; KCC2 secondary: 0.0082; KCC2 bumet counter: 0.0063; KCC2 sec2: 0.033; HEK293 Tl flux: 0.0044; KCC2 retest ouab: 0.015*; HEK counter2: 0.012

How did Cc1onc(-c2c(Cl)cccc2Cl)c1C(=O)c1c[nH]c(C(=O)NCC2CCCO2)c1 (configuration not stated) do in these assays?
KCC2 mod: 0.038; KCNQ1 block: inactive; hERG rescue: -8; KCNK3 inh: inactive; KCNK9 inh: inactive; KCNQ1 act: inactive

How did COC(=O)c1ccc2c(=O)n(Cc3ccco3)c(SCC(=O)Nc3ccc(C)c(Cl)c3)nc2c1 do in these assays?
KCC2 mod: 0.0051; KCNQ1 block: inactive; hERG rescue: -4; KCNK3 inh: inactive; KCNK9 inh: inactive; KCNQ1 act: inactive

How did Cc1ccc(S(=O)(=O)Cc2ccc(C(=O)NC3CCCCCC3)o2)cc1 do in these assays?
KCNQ1 block: inactive; hERG rescue: -3; KCNK3 inh: inactive; KCNK9 inh: inactive; KCNQ1 act: inactive

Results for Cc1cc2ccccn2c1C(=S)NC(=O)c1ccccc1 ?
KCC2 mod: 66*; KCNQ1 block: inactive; hERG rescue: 34*; KCNK3 inh: inactive; KCNK9 inh: inactive; KCNQ1 act: 26*; KCC2 secondary: 0.02*; KCC2 bumet counter: 0.14*; KCC2 sec2: 0.1*; HEK293 Tl flux: 0.12*; KCC2 retest ouab: 0.12*; HEK counter2: 0.11*

How did CCOC(=O)N1CCN(C(=S)NC(=O)C23CC4CC(CC(C4)C2)C3)CC1 do in these assays?
KCC2 mod: 5.9*; KCNQ1 block: inactive; hERG rescue: -6; KCNK3 inh: inactive; KCNK9 inh: inactive; KCNQ1 act: inactive; KCC2 secondary: 0.01; KCC2 bumet counter: 0.03*; KCC2 sec2: 0.037; HEK293 Tl flux: 0.012*; KCC2 retest ouab: inconclusive; HEK counter2: 0.011

Results for Cc1ccc(NC(=O)c2ccccc2OCc2c(C)noc2C)cc1S(=O)(=O)N(C)C ?
KCNK3 inh: inactive
